# Measurements pooled from the literature.
# Lines come from different studies, so protocols differ.
Structure (SMILES),tested on,assay,system,conditions,quantity,value
CC(=O)Oc1ccc(-c2c(C(N)=O)c(N)n(N)c(=O)c2C#N)cc1,Saccharomyces cerevisiae,"microbial growth, well diffusion",ATCC9763,500 µg/mL,inhibition zone,9 mm
O=C(NC(=S)Nc1ccccn1)c1ccco1,Leishmania tropica,"parasite growth, resazurin",,promastigote,IC50,0.94 µM
C=CC(=O)NC1CCN(c2ncc3ncnc(Nc4ccc(Oc5ccc6c(c5)ncn6C)c(C)c4)c3n2)CC1,PANC-1,cell growth or viability,,,EC50,1.8 µM
Nc1ccc(/C=C/C(=O)NCc2cc3cc(-c4ccc(C(=O)N5CCC(F)(F)CC5)cc4)cc(-c4ccc(F)cc4)c3o2)cn1,PANC-1,"cell growth or viability, CCK-8",,72 h,IC50,> 20 µM
Cc1c(C(N)=S)c(N)n(N)c(=O)c1C#N,Saccharomyces cerevisiae,"microbial growth, well diffusion",ATCC9763,500 µg/mL,inhibition zone,18 mm
O=C(NC(=S)Nc1ccccc1O)c1ccco1,Leishmania tropica,"parasite growth, resazurin",,promastigote,IC50,4.19 µM
C=CC(=O)Nc1cc(Nc2nccc(-c3cn(C)c4ccccc34)n2)c(OC)cc1N(C)CCN(C)C,PANC-1,"cell growth or viability, MTS",,72 h,IC50,7.14 µM
N#Cc1c(-c2ccc(Cl)cc2Cl)c(C(N)=S)c(N)n(N)c1=O,Saccharomyces cerevisiae,"microbial growth, well diffusion",ATCC9763,500 µg/mL,inhibition zone,11 mm
O=C(NC(=S)Nc1cccc(O)c1)c1cccs1,Leishmania tropica,"parasite growth, resazurin",,promastigote,IC50,0.48 µM
CN(C)c1ccc(-c2c(C(N)=O)c(N)n(N)c(=O)c2C#N)cc1,Saccharomyces cerevisiae,"microbial growth, well diffusion",ATCC9763,500 µg/mL,inhibition zone,13 mm
COc1ccc(Cc2[nH]/c(=N/C(=O)C34CC5CC(CC(C5)C3)C4)n(C)c2-c2ccc(OC(=O)c3ccccc3)c(OC)c2)cc1,Hepatitis B virus,"viral replication, inhibitor",HePAD38,,IC50,9.82 µM
Nc1ccc(/C=C/C(=O)N2CCc3c(oc4c(-c5ccc(F)cc5)cc(-c5ccc(C(=O)N6CCC(F)(F)CC6)nn5)cc34)C2)cn1,PANC-1,"cell growth or viability, CCK-8",,72 h,IC50,> 20 µM
